Results as given in ChEMBL document CHEMBL3425508, “Discovery of potent hexapeptide agonists to human neuromedin u receptor 1 and identification of their serum metabolites” (ACS Med Chem Lett, 2015).
Activity calls are given as the source filed them. No cut-off for these calls is given here. Non-standard residues stand in square brackets, D forms with d. Residues, ends and D or L forms follow the SMILES beside them. *: point of attachment. Propanoyl(3-(3-pyridyl)) = O=C(CCc1cccnc1)*; Phe(4-F) = N[C@@H](Cc1ccc(F)cc1)C(=O)O; 2Nal = N[C@@H](Cc1ccc2ccccc2c1)C(=O)O; Acetyl(2-thienyl) = O=C(Cc1cccs1)*; Hydrocinnamoyl = O=C(CCc1ccccc1)*; 2Thi = N[C@@H](Cc1cccs1)C(=O)O

Tests used:
[1] = target: T1, Neuromedin-U receptor 1 (Homo sapiens) (UniProt Q9HB89); assay: Agonist activity at human NMUR1 expressed in CHO cells assessed as intracellular calcium flux at 1 and 10 nM by Fluo-4 AM dye based fluorometric imaging method relative to 1000 nM human neuromedin U; assay type: functional, cell-based
T1 sequence (whole entry): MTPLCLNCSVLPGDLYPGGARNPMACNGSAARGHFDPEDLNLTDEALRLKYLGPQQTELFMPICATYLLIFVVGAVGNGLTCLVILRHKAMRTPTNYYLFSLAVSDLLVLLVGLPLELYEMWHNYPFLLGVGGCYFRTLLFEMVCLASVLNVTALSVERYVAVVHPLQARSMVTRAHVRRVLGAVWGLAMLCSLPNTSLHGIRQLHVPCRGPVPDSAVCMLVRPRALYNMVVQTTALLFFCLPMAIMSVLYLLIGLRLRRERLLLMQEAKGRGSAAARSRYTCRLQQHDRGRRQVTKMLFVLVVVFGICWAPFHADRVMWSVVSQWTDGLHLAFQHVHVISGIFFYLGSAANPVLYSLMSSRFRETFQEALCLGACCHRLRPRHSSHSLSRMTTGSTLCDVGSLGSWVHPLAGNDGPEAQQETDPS

Neuromedin-U receptor 2 = Neuromedin-U receptor 2 (Homo sapiens, UniProt Q9GZQ4); assay: Agonist activity at human NMUR2 expressed in CHO cells assessed as intracellular calcium flux at 1 and 10 nM by Fluo-4 AM dye based fluorometric imaging method relative to 1000 nM human neuromedin U; assay type: functional, cell-based
Serum [2] = assay: Drug level in 25% rat serum treated with 1 mM (S)-2-((S)-2-((S)-1-((6S,9S,12S)-1-amino-9-benzyl-1-imino-12-isobutyl-8,11,14-trioxo-16-phenyl-2,7,10,13-tetraazahexadecanecarbonyl)pyrrolidine-2-carboxamido)-5-guanidinopentanamido)succinamide assessed as compound formation at 37 degC by RP-HPLC method; assay type: ADME, cell-free
Procedure, shortened: (§1)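 Peptides incubated in 25% rat serum at 37 °C and sampled over time (10, 30, 60 min). Samples extracted on Sep-Pak C18 cartridges and analysed by C18 RP-HPLC with UV detection at 220 nm. Metabolites identified by mass spectrometry. Recovery of intact peptide measured at 10 or 60 min, in triplicate.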

[3] = Drug metabolism in 25% rat serum assessed as drug recovery at 1 mM incubated for 60 mins at 37 degC by RP-HPLC method; assay type: ADME, cell-free; details: read-out: Drug recovery; procedure, shortened: as §1
Serum [4] = assay: Drug level in 25% rat serum treated with 1 mM (S)-2-((S)-2-((S)-1-((6S,9S,12S)-12-((1H-indol-3-yl)methyl)-1-amino-9-benzyl-1-imino-8,11,14-trioxo-15-(thiophen-2-yl)-2,7,10,13-tetraazapentadecanecarbonyl)pyrrolidine-2-carboxamido)-5-guanidinopentanamido)succinamide assessed as compound formation at 37 degC by RP-HPLC method; assay type: ADME, cell-free; procedure, shortened: as §1
Serum [5] = assay: (§2) Retention time in 25% rat serum treated with 1 mM (S)-2-((S)-2-((S)-1-((S)-2-((S)-2-((S)-3-(1H-indol-3-yl)-2-(2-(thiophen-2-yl)acetamido)propanamido)-3-(4-fluorophenyl)propanamido)-5-guanidinopentanoyl)pyrrolidine-2-carboxamido)-5-guanidinopentanamido)succinamide incubated for 10 mins at 37 degC by RP-HPLC method; assay type: ADME, cell-free; procedure, shortened: as §1
Serum [6] = assay: as §2, with “30” for “10”; assay type: ADME, cell-free; details: 0.5 h; procedure, shortened: as §1
Serum [7] = assay: Drug metabolism in 25% rat serum assessed as cleavage at Phe(2)-Arg(3) site at 1 mM at 37 degC by RP-HPLC method; assay type: ADME, cell-free; details: 1000 µM; procedure, shortened: as §1
Serum [8] = assay: Drug metabolism in 25% rat serum assessed as cleavage at Arg(5)-Asn(6) site at 1 mM at 37 degC by RP-HPLC method; assay type: ADME, cell-free; details: 1000 µM; procedure, shortened: as §1
Serum [9] = assay: Drug metabolism in 25% rat serum assessed as formation of 3-phenylpropionyl-Leu1-Phe2-Arg3-Pro4-Arg5-OH at 1 mM at 37 degC by RP-HPLC method; assay type: ADME, cell-free; details: 1000 µM; procedure, shortened: as §1
Serum [10] = assay: Drug metabolism in 25% rat serum assessed as formation of 3-phenylpropionyl-Leu1-Phe2-OH at 1 mM at 37 degC by RP-HPLC method; assay type: ADME, cell-free; details: 1000 µM; procedure, shortened: as §1
[11] = Drug metabolism in 25% rat serum assessed as drug recovery at 1 mM incubated for 10 mins at 37 degC by RP-HPLC method; assay type: ADME, cell-free; details: read-out: Drug recovery; procedure, shortened: as §1

Sequence of Neuromedin-U receptor 2 (Q9GZQ4 whole entry): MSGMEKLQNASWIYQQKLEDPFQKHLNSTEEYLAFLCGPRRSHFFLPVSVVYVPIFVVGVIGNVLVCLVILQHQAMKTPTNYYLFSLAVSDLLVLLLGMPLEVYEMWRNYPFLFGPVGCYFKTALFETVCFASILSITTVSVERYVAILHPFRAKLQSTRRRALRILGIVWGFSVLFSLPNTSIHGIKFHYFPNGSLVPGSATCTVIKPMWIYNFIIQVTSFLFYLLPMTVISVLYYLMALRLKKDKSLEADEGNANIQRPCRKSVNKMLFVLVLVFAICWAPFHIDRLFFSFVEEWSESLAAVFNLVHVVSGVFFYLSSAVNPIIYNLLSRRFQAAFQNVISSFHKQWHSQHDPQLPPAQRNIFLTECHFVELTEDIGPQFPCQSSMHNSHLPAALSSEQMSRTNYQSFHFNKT

With Ac-FFRPRN-NH2 the Activity [1] was “inactive” and the Activity (Neuromedin-U receptor 2) was “inactive”.
With `CC(C)C[C@H](NC(=O)CCc1ccccc1)C(=O)N[C@@H](Cc1ccccc1)C(=O)N[C@@H](CCCNC(=N)N)C(=O)N1CCC[C@H]1C(=O)N[C@@H](CCCNC(=N)N)C(=O)O` (Hydrocinnamoyl-LFRPR-OH) the Drug metabolism (Serum [2]) was “metabolite_detected” and the remaining at 1 h, 1000 µM [3] was 56.9%.
In the case of `O=C(Cc1cccs1)N[C@@H](Cc1c[nH]c2ccccc12)C(=O)N[C@@H](Cc1ccccc1)C(=O)O`, the Drug metabolism (Serum [4]) was “metabolite_detected”.
For `N=C(N)NCCC[C@H](NC(=O)[C@@H]1CCCN1C(=O)[C@H](CCCNC(=N)N)NC(=O)[C@H](Cc1cccs1)NC(=O)[C@H](Cc1c[nH]c2ccccc12)NC(=O)Cc1cccs1)C(=O)N[C@@H](CC(N)=O)C(N)=O` ({Acetyl(2-thienyl)}-W[2Thi]RPRN-NH2), the Activity [1] was “Active” and the Activity (Neuromedin-U receptor 2) was “Active”.
`N=C(N)NCCC[C@H](NC(=O)[C@@H]1CCCN1C(=O)[C@H](CCCNC(=N)N)NC(=O)[C@H](Cc1ccc(F)cc1)NC(=O)[C@H](Cc1c[nH]c2ccccc12)NC(=O)Cc1cccs1)C(=O)O` ({Acetyl(2-thienyl)}-W[Phe(4-F)]RPR-OH) showed a Retention_time (Serum [5]) of 43.7 min and a remaining at 1 h, 1000 µM [3] of 54%.
In the case of `N=C(N)NCCC[C@H](NC(=O)[C@@H]1CCCN1C(=O)[C@H](CCCNC(=N)N)NC(=O)[C@H](Cc1ccccc1)NC(=O)[C@H](Cc1ccccc1)NC(=O)CCc1cccnc1)C(=O)N[C@@H](CC(N)=O)C(N)=O` ({Propanoyl(3-(3-pyridyl))}-FFRPRN-NH2), the Activity [1] was “Active” and the Activity (Neuromedin-U receptor 2) was “Active”.
`O=C(Cc1cccs1)N[C@@H](Cc1c[nH]c2ccccc12)C(=O)N[C@@H](Cc1ccc(F)cc1)C(=O)O` showed a Retention_time (Serum [6]) of 61.2 min.
With `N=C(N)NCCC[C@H](NC(=O)[C@@H]1CCCN1C(=O)[C@H](CCCNC(=N)N)NC(=O)[C@H](Cc1ccccc1)NC(=O)[C@H](Cc1ccc2ccccc2c1)NC(=O)CCc1cccnc1)C(=O)N[C@@H](CC(N)=O)C(N)=O` ({Propanoyl(3-(3-pyridyl))}-[2Nal]FRPRN-NH2) the Activity (Neuromedin-U receptor 2) was “Active”.
With `N=C(N)NCCC[C@H](NC(=O)[C@@H]1CCCN1C(=O)[C@H](CCCNC(=N)N)NC(=O)[C@H](Cc1c[nH]cn1)NC(=O)[C@H](Cc1c[nH]c2ccccc12)NC(=O)Cc1cccs1)C(=O)N[C@@H](CC(N)=O)C(N)=O` ({Acetyl(2-thienyl)}-WHRPRN-NH2) the Activity [1] was “inactive” and the Activity (Neuromedin-U receptor 2) was “inactive”.
For `CC(C)C[C@H](NC(=O)CCc1ccccc1)C(=O)N[C@@H](Cc1ccccc1)C(=O)N[C@@H](CCCNC(=N)N)C(=O)N1CCC[C@H]1C(=O)N[C@@H](CCCNC(=N)N)C(=O)N[C@@H](CC(N)=O)C(N)=O` (Hydrocinnamoyl-LFRPRN-NH2), the Activity [1] was “Active”, the Activity (Neuromedin-U receptor 2) was “Active” and the Drug metabolism (Serum [7]) was “metabolite_detected”. The Drug metabolism (Serum [8]) was “metabolite_detected”, the Drug metabolism (Serum [9]) was “metabolite_detected” and the Drug metabolism (Serum [10]) was “metabolite_detected”. The Drug metabolism (Serum [2]) was “metabolite_detected” and the remaining at 10 min, 1000 µM [11] was 64%.
